For data set [1], the target named is T1, Lysosomal acid glucosylceramidase (Homo sapiens) (UniProt P04062).
T1 sequence (whole entry): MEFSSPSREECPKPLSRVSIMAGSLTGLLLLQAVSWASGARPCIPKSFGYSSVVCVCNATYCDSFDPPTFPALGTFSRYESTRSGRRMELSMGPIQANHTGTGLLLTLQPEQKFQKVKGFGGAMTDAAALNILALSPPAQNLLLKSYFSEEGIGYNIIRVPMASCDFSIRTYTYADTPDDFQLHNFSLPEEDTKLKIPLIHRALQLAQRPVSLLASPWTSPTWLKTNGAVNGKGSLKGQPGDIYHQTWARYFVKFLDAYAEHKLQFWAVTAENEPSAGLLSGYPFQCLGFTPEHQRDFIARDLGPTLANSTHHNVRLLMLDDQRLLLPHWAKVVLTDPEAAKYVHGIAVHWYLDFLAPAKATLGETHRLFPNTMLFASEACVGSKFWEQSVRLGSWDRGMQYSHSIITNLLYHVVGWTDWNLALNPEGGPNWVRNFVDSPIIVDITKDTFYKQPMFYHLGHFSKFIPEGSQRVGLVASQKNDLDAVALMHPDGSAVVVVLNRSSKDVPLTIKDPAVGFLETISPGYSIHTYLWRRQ
Nature of the data set: Binding affinity to recombinant beta-glucocerebrosidase assessed as enzymatic activity at 50 uM after 40 mins by thermal stabilization assay relative to control.

For data set [2], the target named is T1, Lysosomal acid glucosylceramidase (Homo sapiens). Nature of the data set: Binding affinity to recombinant beta-glucocerebrosidase assessed as enzymatic activity at 150 uM after 20 mins by thermal stabilization assay relative to control.
The target is the same in data set [3]. Nature of the data set: Binding affinity to recombinant beta-glucocerebrosidase assessed as enzymatic activity at 150 uM after 60 mins by thermal stabilization assay relative to control.
Data set [4] has as its target T2, Lysosomal acid glucosylceramidase (Homo sapiens, UniProt P04062).
T2 sequence (P04062 whole entry): T1 sequence (whole entry)
Description: Inhibition of recombinant beta-glucocerebrosidase at pH 5.2 after 10 mins by fluorimetry.

A short description of data set [5]: Cytotoxicity against human fibroblast at 300 uM after 24 hrs by MTT assay. It is filed as cell-based. For orientation: Tetrazolium assays rely on reduction of a dye to a coloured formazan, in cell work by metabolically active cells.
Data set [6] concerns the target T1, Lysosomal acid glucosylceramidase (Homo sapiens). Description: Binding affinity to recombinant beta-glucocerebrosidase assessed as enzymatic activity at 150 uM after 40 mins by thermal stabilization assay relative to control.
Data set [7] shares this target. Nature of the data set: Binding affinity to recombinant beta-glucocerebrosidase assessed as enzymatic activity at 50 uM after 60 mins by thermal stabilization assay relative to control.
Data set [8] has the same target. Nature of the data set: Binding affinity to recombinant beta-glucocerebrosidase assessed as enzymatic activity at 50 uM after 20 mins by thermal stabilization assay relative to control.
Data set [9] has the same target. Nature of the data set: Binding affinity to recombinant beta-glucocerebrosidase assessed as enzymatic activity at 100 uM after 20 mins by thermal stabilization assay relative to control.
Data set [10] has the same target. Description: Binding affinity to recombinant beta-glucocerebrosidase assessed as enzymatic activity at 100 uM after 40 mins by thermal stabilization assay relative to control.
Data set [11] has as its target T2, Lysosomal acid glucosylceramidase. Description: Competitive inhibition of beta-glucocerebrosidase at pH 5.2 by Lineweaver-Burke plot analysis.
The target in data set [12] is T1, Lysosomal acid glucosylceramidase (Homo sapiens). Nature of the data set: Binding affinity to recombinant beta-glucocerebrosidase assessed as enzymatic activity at 100 uM after 60 mins by thermal stabilization assay relative to control.
The nature of data set [13]: Dissociation constant, pKa of the compound. It is filed as physicochemical.
Data set [14] has as its target T1, Lysosomal acid glucosylceramidase (Homo sapiens). Nature of the data set: Inhibition of beta-glucocerebrosidase in human fibroblast at 50 uM after 24 hrs by fluorescence assay. In a few lines: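 Wild-type human fibroblasts exposed to compound for 24 h (10, 20 or 50 μM, as listed) with 5 mM substrate. Cellular GCase activity then measured.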
Data set [15] has as its system Oryza sativa. Description: Inhibition of rice alpha-glucosidase at 0.1 mM.
Data set [16] concerns Oryza sativa. Nature of the data set: Inhibition of rice alpha-galactosidase at 0.1 mM.
A further data set relates to Saccharomyces cerevisiae. Description: Inhibition of yeast alpha-glucosidase at 0.1 mM.
Data set [17] deals with T2, Lysosomal acid glucosylceramidase. Nature of the data set: Inhibition of recombinant beta-glucocerebrosidase at pH 7.4 after 10 mins by fluorimetry.
The test system of a further data set is Prunus dulcis. Description: Inhibition of sweet almond beta-glucosidase at 0.1 mM.
Data set [18] concerns the target T3, Beta-galactosidase (Bos taurus) (UniProt Q58D55).
T3 sequence (whole entry): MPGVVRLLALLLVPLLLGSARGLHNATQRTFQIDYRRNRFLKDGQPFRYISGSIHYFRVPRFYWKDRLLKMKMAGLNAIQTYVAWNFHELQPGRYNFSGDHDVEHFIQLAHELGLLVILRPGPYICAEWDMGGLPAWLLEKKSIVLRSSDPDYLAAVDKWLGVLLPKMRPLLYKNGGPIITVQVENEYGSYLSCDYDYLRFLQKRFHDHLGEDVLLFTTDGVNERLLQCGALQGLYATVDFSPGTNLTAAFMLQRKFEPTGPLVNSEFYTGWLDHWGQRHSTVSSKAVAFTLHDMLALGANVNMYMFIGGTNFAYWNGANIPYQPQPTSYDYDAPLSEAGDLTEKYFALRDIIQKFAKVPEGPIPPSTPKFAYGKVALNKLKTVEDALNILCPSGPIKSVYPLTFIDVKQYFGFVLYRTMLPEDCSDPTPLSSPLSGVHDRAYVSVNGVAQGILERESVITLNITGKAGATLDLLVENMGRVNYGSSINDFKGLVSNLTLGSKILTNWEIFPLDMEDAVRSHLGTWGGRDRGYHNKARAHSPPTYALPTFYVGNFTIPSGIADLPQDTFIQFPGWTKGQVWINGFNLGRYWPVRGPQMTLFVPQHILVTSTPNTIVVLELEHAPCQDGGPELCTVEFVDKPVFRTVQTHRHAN
Description: Inhibition of bovine liver beta-galactosidase at 0.1 mM.

Data set [19] concerns the target T2, Lysosomal acid glucosylceramidase. Description: Inhibition of recombinant beta-glucocerebrosidase after 10 mins by fluorimetry. In a few lines:
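Imiglucerase (0.1 mg/mL stock) in McIlvaine buffer, pH 5.2 or 7.4, with 0.2% sodium taurocholate and 0.1% Triton X-100. Preincubated 30 min at 37 °C with or without inhibitor. Then 4 mM 4-methylumbelliferyl-β-D-glucopyranoside added for 10 min at 37 °C. Stopped with glycine/NaOH pH 10.6; 4-MU read at ex 355/em 460 nm. IC50 from % activity vs log[I], at least five concentrations.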

Data set [20] is described as follows: Cytotoxicity against human fibroblast after 24 hrs by MTT assay. It counts as cell-based. Particulars: human fibroblasts.
Data set [21] can be described thus: Selectivity index, ratio of CC50 for human fibroblast to Ki for beta-glucocerebrosidase.

Active and inactive are the calls of the source. No cut-off for these calls is given here.

For `CCCCCCCCCCN[C@H]1[C@H](O)[C@@H](O)[C@H](O)[C@@H](O)[C@@H]1O`, the fold change (FC) in data set [1] was 2.33; in data set [2] it was 1.99; in [3], 11.3; in data set [6], 5.85; in data set [7] it was 2.24; in data set [8], 1.29. In addition, the figures for the fold change (FC) in [9], in data set [10] and in [12] were 1.84, 4.49 and 4.89, respectively. Besides, the IC50 (as a rule, the concentration needed to halve the response being measured) in data set [4] amounted to 1.8 µM. Also, the Activity result in data set [5] is reported as “Non-toxic”. Also, in data set [11], the affinity corresponds to a Ki of 0.3 µM.

Regarding `CCCOCCCCCCn1cc(CN[C@H]2[C@H](O)[C@@H](O)[C@H](O)[C@@H](O)[C@@H]2O)nn1`, the pKa (usually the pH at which an ionisable group is half protonated) in [13] came to 7.1. In data set [14], the inhibition (commonly how much of the control response was suppressed) was less than 5%. Also, the inhibition result (in the data set on Oryza sativa [15]; with Oryza sativa [16]; in the data set with Saccharomyces cerevisiae; with Prunus dulcis; in [18]) was “inactive” throughout. Besides, the IC50 in [4] is 7.4 µM; in data set [17] it was 6.2 µM; in data set [19] it was 7.41 µM. In data set [5], the Activity entry is “Non-toxic”. The Ki – broadly, the dissociation constant of the complex between target and ligand, obtained from inhibition or displacement – in data set [11] was 2.4 µM.

Turning to `CCCCN1C[C@H](O)[C@@H](O)[C@H](O)[C@H]1CO`, the Activity entry in [5] is “Non-toxic”.

For `CCCCCCCCCn1cc(CCN[C@H]2[C@H](O)[C@@H](O)[C@H](O)[C@@H](O)[C@@H]2O)nn1`, in [13], the pKa stood at 9.1. For the same compound, the fold change (FC) came out at 4.54 in data set [1]; 2.37 in data set [2]; 9.44 in [3]; 6.1 in [6]; 4.62 in data set [7]; 2.22 in data set [8]. Moreover, the figures for the fold change (FC) in data set [9], in data set [10] and in data set [12] were 2.32, 5.75 and 7.6, respectively. The compound also displayed an inhibition in [14] of less than 5%. In addition, the inhibition entry (with Oryza sativa [15]; in the data set on Oryza sativa [16]; with Saccharomyces cerevisiae; with Prunus dulcis; in data set [18]) was “inactive” in each case. Besides, the IC50 in data set [4] is 44.7 µM; in data set [17] it was 11 µM; in data set [19], 44.7 µM. Also, in [5], the Activity entry is “Non-toxic”.

Compound `CCCCCCCCn1cc(CN[C@H]2[C@H](O)[C@@H](O)[C@H](O)[C@@H](O)[C@@H]2O)nn1` returned a pKa in data set [13] of 7.7. Moreover, the inhibition in [14] was 20%. The inhibition entry (in the data set on Oryza sativa [15]; with Oryza sativa [16]; in the data set with Saccharomyces cerevisiae; in the data set with Prunus dulcis; in data set [18]) was “inactive” each time. The IC50 in data set [4] is 1 µM; in [17], 1.1 µM; in data set [19], 1.05 µM. For the same compound, the Activity result in data set [5] is “Non-toxic”. In [11], this compound registered a Ki of 1.8 µM.

For the compound `CCCCCCCCCCn1cc(CCCN[C@H]2[C@H](O)[C@@H](O)[C@H](O)[C@@H](O)[C@@H]2O)nn1`, in data set [13], the pKa was 9.9. Further, the inhibition in data set [14] is 20%. Also, the inhibition result (in the data set on Oryza sativa [15]; in the data set with Oryza sativa [16]; in the data set with Saccharomyces cerevisiae; in the data set on Prunus dulcis; in [18]) was “inactive” throughout. In addition, the CC50 (in general, the concentration that lowers cell viability or growth by half) at 24 h in data set [20] is 170 µM. Besides, the IC50 is 3.5 µM in [4], 1.2 µM in [17] and 3.47 µM in data set [19]. Also, the affinity in data set [11], expressed as Ki, was 7.6 µM.

Turning to `O[C@@H]1[C@@H](O)[C@H](O)[C@@H](NCc2cn(CCc3ccccc3)nn2)[C@H](O)[C@H]1O`, in [13], the pKa worked out at 7.8. Also, the inhibition in [14] was less than 5%. Further, the inhibition entry (with Oryza sativa [15]; in the data set on Oryza sativa [16]; with Saccharomyces cerevisiae; with Prunus dulcis; in data set [18]) was “inactive” in each case. In addition, the values for the IC50 in [4], in data set [17] and in data set [19] were 10.8 µM, 25 µM and 10.7 µM, respectively. Besides, the Activity entry in [5] was “Non-toxic”. Further, the Ki in data set [11] was 19.1 µM.

In turn, `CCCCCCCCCn1cc(CN[C@H]2[C@H](O)[C@@H](O)[C@H](O)[C@@H](O)[C@@H]2O)nn1` registered a pKa in data set [13] of 7.1. Further, the fold change (FC) in [1] is 5.69; in data set [2], 2.34; in [3], 15.5; in data set [6] it was 7.23; in data set [7], 9.95; in data set [8], 2.06. Besides, the fold change (FC) in data set [9] came out at 2.28; in [10], 6.71; in [12], 13. The inhibition in data set [14] amounted to 50%. The inhibition entry (in the data set with Oryza sativa [15]; in the data set on Oryza sativa [16]; with Saccharomyces cerevisiae; in the data set with Prunus dulcis; in data set [18]) was “inactive” in each case. Also, the values for the IC50 in [4], in [17] and in [19] were 0.2 µM, 0.2 µM and 0.224 µM, respectively. The Activity entry in [5] is given as “Non-toxic”. In data set [11], this compound had a Ki of 0.33 µM. The “Selectivity Index” value in [21] is “>=900”.

With `CCCCCCCCCN1C[C@H](O)[C@@H](O)[C@H](O)[C@H]1CO`, in [5], the Activity entry is reported as “Non-toxic”.

Turning to `CCCCCCCCn1cc(CCN[C@H]2[C@H](O)[C@@H](O)[C@H](O)[C@@H](O)[C@@H]2O)nn1`, the pKa in data set [13] is 9.1. In addition, the inhibition in [14] is less than 5%. Moreover, the inhibition entry (in the data set on Oryza sativa [15]; in the data set on Oryza sativa [16]; with Saccharomyces cerevisiae; in the data set on Prunus dulcis; in data set [18]) was “inactive” throughout. Besides, the IC50 in data set [4] was 167 µM; in data set [17] it was 55.9 µM; in data set [19], 166 µM. The Activity result in [5] is “Non-toxic”.

As for `CCCCn1cc(CN[C@H]2[C@H](O)[C@@H](O)[C@H](O)[C@@H](O)[C@@H]2O)nn1`, the pKa in data set [13] was 7.2. For the same compound, the inhibition in data set [14] is less than 5%. Further, the inhibition result (in the data set with Oryza sativa [15]; in the data set with Oryza sativa [16]; in the data set on Saccharomyces cerevisiae; with Prunus dulcis; in data set [18]) was “inactive” in each case. In addition, the IC50 in [4] and in data set [19] was 178 µM throughout. In addition, the Activity entry in data set [5] was “Non-toxic”.

(Values after ChEMBL document CHEMBL1155442, “Click chemistry approach to new N-substituted aminocyclitols as potential pharmacological chaperones for Gaucher disease” (J Med Chem, 2010).)
